Source: ChEMBL document CHEMBL3751842, “Novel triazolothiadiazines act as potent anticancer agents in liver cancer cells through Akt and ASK-1 proteins” (Bioorg Med Chem, 2016)
pIC50: −log10 of the molar value.

Tests used:
[1] = Effect on un-phosphorylated beta-catenin level in human HuH7 cells after 24 to 48 hrs by Western blot analysis; assay type: ADME, cell-based; conditions: huh-7
How it was run: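 Cells were exposed to compound or DMSO control for 24 or 48 h. Lysates were loaded at […] protein per lane and immunoblotted with antibodies diluted 1:100 to 1:500 in 5% BSA-TBS-T. Targets were p-Akt (Ser473), Akt, p-GSK3-α/β (Ser21/9), GSK3-α/β, SAPK/JNK, p-SAPK/JNK (Thr183/Tyr185), PARP, p-β-catenin, β-catenin, cyclin D1, p-ASK1 (S83) and p-ASK1 (S966). Actin served as the loading control.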

[2] = Cytotoxicity against human FOCUS cells assessed as growth inhibition after 72 hrs by sulforhodamine B assay; assay type: functional, cell-based; conditions: Homo sapiens, FOCUS, 72 h; read-out: IC50
How it was run: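 Cells were grown at 37°C, 5% CO2 in DMEM with 10% FBS. They were seeded at 1000–3000 cells/well, grown 24 h, then exposed to compound at 2.5–40 µM for 72 h. Cells were fixed in 10% TCA for 1 h at 4°C, stained with 0.4% SRB in 1% acetic acid for 10 min, and the dye solubilized in 10 mM Tris. Absorbance was read at 515 nm; runs were in triplicate; IC50 was calculated, with fits of R2 0.8–1 accepted.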

In the case of `Cc1ccc(C2=Nn3c(nnc3C(C)c3ccc(CC(C)C)cc3)SC2)cc1` (centres undefined), the Activity [1] was “Non-toxic” and the pIC50 [2] was 5.17.
In the case of `COc1ccc(C2=Nn3c(nnc3C(C)c3ccc(CC(C)C)cc3)SC2)cc1` (centres undefined), the Activity [1] was “Non-toxic” and the pIC50 [2] was 5.62.
